This passage reports IC50 and GI50 results from ChEMBL document CHEMBL1138744, “In vitro cytotoxic activities of 2-alkyl-4,6-diheteroalkyl-1,3,5-triazines: new molecules in anticancer research” (J Med Chem, 2004).

What all share (format): functional, cell-based
Test [1] concerns SR. Description: Cytotoxic activity of compound towards human cancer cell line SR (leukemia). In a few lines: (§1)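 Compounds first passed a one-dose primary assay on three cell lines, then were tested on a 60-line human tumour panel. Dose–response curves gave growth-inhibition values (IG50, μM). For each compound, only the most sensitive of the 60 lines was reported.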
Test [2] deals with C6. The experiment in a line: Cytotoxic activity of compound towards […] cell line after 72 hr of administration. Conditions: Rattus norvegicus, C6, 72 h; call rule not given here.
The subject of test [3] is C6. The experiment in a line: Cytotoxic activity of compound towards […] cell line after 48 hr of administration. Conditions: Rattus norvegicus, C6, 48 h.
Test [4] relates to L1210. The experiment in a line: Cytotoxic activity of compound towards human L1210 cell line after 72 hr of administration. Conditions: Mus musculus, L1210, 72 h.
Test [5] concerns HL-60. The experiment in a line: Cytotoxic activity of compound towards human HL60 cell line after 48 hr of administration. The settings on record: HL-60, 48 h.
Test [6] deals with L1210. Description: Cytotoxic activity of compound towards human leukemia L1210 cell line after 48 hr of administration. The settings on record: Mus musculus, L1210, 48 h.
The test system of test [7] is HL-60. Description: Cytotoxic activity of compound towards human HL60 cell line after 72 hr of administration. The settings on record: HL-60, 72 h.
Test [8] deals with HCT-116. The experiment in a line: Cytotoxic activity of compound towards human cancer cell line HCT116 (colon cancer). In short, it runs like this: as §1
Test [9] has as its system L1210. The experiment in a line: Cytotoxic activity of compound towards […] cell line after 48 hr of administration; NE= No effect.
The nature of test [10]: Cytotoxic activity of compound towards human L1210 cell line after 72 hr of administration; a is No cytotoxic effect.
The test system of test [11] is LOX IMVI. The experiment in a line: Cytotoxic activity of compound towards human cancer cell line LOX IMVI (melanoma). In a few lines:
as §1

For test [12], the system named is C6. The experiment in a line: Cytotoxic activity of compound towards […] cell line after 72 hr of administration; NE= No effect.
Test [13] deals with HL-60. The experiment in a line: Cytotoxic activity of compound towards human HL60 cell line after 72 hr of administration; NE= No effect.
Test [14] deals with L1210. The experiment in a line: Cytotoxic activity of compound towards human L1210 cell line after 72 hr of administration; NE= No effect.
For test [15], the system named is HL-60. The experiment in a line: Cytotoxic activity of compound towards human HL60 cell line after 48 hr of administration; NE= No effect.
The test system of test [16] is CAKI-1. Description: Cytotoxic activity of compound towards human cancer cell line CAKI-1 (renal cancer). In short, it runs like this:
as §1

In test [17] the test system is HOP-62. Description: Cytotoxic activity of compound towards human cancer cell line HOP-62 (lung cancer). In short, it runs like this:
as §1

The subject of test [18] is OVCAR-4. Description: Cytotoxic activity of compound towards human cancer cell line OVCAR-4 (ovarian cancer). In short, it runs like this: as §1

Consider `COc1ccc(Oc2nc(C#CC(C)(C)O)nc(Oc3ccc(OC)cc3)n2)cc1`, for which the half-inhibitory concentration (IC50) in [1] was 0.63 µM; in test [2] it was over 10000 µM; in [3], over 10000 µM; in [4], 14.1 µM; in test [5], 17 µM; in [6], 11 µM. This compound came in with an IC50 in [7] of 36.3 µM.
Regarding `COc1nc(C#CC2CCCCC2)nc(OC)n1`, the concentration for half-maximal inhibition (IC50) in test [8] turned out to be 0.4 µM.
`COc1ccc(Oc2nc(Oc3ccc(OC)cc3)nc(Oc3ccc(OC)cc3)n2)cc1`: the IC50 in [5] came out at 70.8 µM; in test [7], 52.5 µM.
Consider `COc1ccc(Nc2nc(C#CC(C)(C)C)nc(Nc3ccc(OC)cc3)n2)cc1`, for which the IC50 entry was “Not Active” in [9]; over 10000 µM in test [2]; over 10000 µM in test [3]; “No effect” in test [10]; 589 µM in test [5]; 575 µM in [7].
With `COc1nc(C#CCCCC#N)nc(OC)n1`, the GI50 in test [11] worked out at 2.09 µM.
As for `CC(C)(C)C#Cc1nc(N2CCOCC2)nc(N2CCOCC2)n1`, the IC50 entry in test [12] is “Not Active”; in [3] it was 6610 µM; in [4], 120 µM; in test [5], 182 µM; in test [6], 182 µM; in [7], 389 µM.
For the compound `COc1nc(C#CC(C)(C)O)nc(OC)n1`, the IC50 in [2] came out at 15.1 µM; in test [3], 16.2 µM; in test [4] it was 12.9 µM; in test [5], 15.8 µM; in test [6] it was 14.1 µM; in test [7], 15.1 µM.
For `CC(C)(C)C#Cc1nc(N(CCO)CCO)nc(N(CCO)CCO)n1`, the IC50 result in [9] was “Not Active”; in test [12], “Not Active”; in test [3], 3390 µM; in test [13] it was “Not Active”; in [14], “Not Active”; in [15] it was “Not Active”.
As to `COc1nc(C#CC(C)(C)C)nc(OC)n1`, the half-inhibitory concentration (IC50) in [1] amounted to 5.25 µM; in test [2], 16.6 µM; in test [3], 16.6 µM; in test [4] it was 9.12 µM; in test [5], 7.08 µM; in test [6], 12 µM. In [7], the IC50 was determined as 7.08 µM.
`CC(C)c1nc(N2CCOCC2)nc(N2CCOCC2)n1`: the half-inhibitory concentration (IC50) turned out to be 490 µM in [2]; 141 µM in test [3]; 67.6 µM in [4]; 87.1 µM in test [5]; 93.3 µM in test [6]; 200 µM in [7].
In the case of `COc1nc(OC)nc(-c2cccc(F)c2)n1`, in test [16], the IC50 was under 0.01 µM.
Take `C1CN(c2nc(N3CCOCC3)nc(N3CCOCC3)n2)CCO1`: the half-maximal inhibitory concentration (IC50) in [2] stood at 288 µM; in test [3], 151 µM; in [4] it was 110 µM; in test [5], 129 µM; in test [6] it was 151 µM; in test [7], 100 µM.
With `COc1nc(OC)nc(OC)n1`, the half-maximal inhibitory concentration (IC50) in test [5] is 302 µM; in [7], 339 µM.
In test [17], `CCC(O)C#Cc1nc(OC)nc(OC)n1` (stereo not given) displayed a half-maximal inhibitory concentration (IC50) of 4.9 µM. This counts as single-digit micromolar.
Regarding `CC[C@H](C)Cc1nc(N2CCOCC2)nc(N2CCOCC2)n1`, the IC50 in [2] was determined as 240 µM; in test [3], 575 µM; in test [4], 57.5 µM; in test [5] it was 219 µM; in test [6], 141 µM; in [7], 141 µM.
With `COc1nc(C#CC2(O)CCCCC2)nc(OC)n1`, in test [18], 1.86 µM corresponded to half-maximal inhibition (IC50).

By IC50 is commonly meant the concentration that gives 50% inhibition. As usually defined, the GI50 is the concentration that inhibits growth by half.
